Consider eleven molecules from ChEMBL document CHEMBL1122245, “Synthesis and antiviral activity of distamycin A analogues: substitutions on the different pyrrole nitrogens and in the amidine function” (1983).

In assay [1] the test system is Human alphaherpesvirus 1. The assay can be described thus: Inhibitory effect against HSV-1 plaque formation at a concentration of 200 uM. As to conditions: at 200 µM. In kind it is functional.
Assay [2] has as its system Nucleic Acid. The assay is described as follows: Percent inhibition against DNA polymerase alpha when (dT)n-(rA)12-18 sequence was used as template at 10 uM concentration. In kind it is nucleic-acid assay. In a few lines: (§1)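 Cellular DNA polymerase α (2.5 units/mL) was run in Tris-HCl pH 8.0 buffer with MgCl2, DTT and BSA at 37 °C. Values are duplicate means, and inhibition under 5% was taken as not significant.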

Assay [3] concerns Avian myeloblastosis virus reverse transcriptase (Avian myeloblastosis virus). The assay can be described thus: Percent inhibition against AMV reverse transcriptase when (dT)n-(rA)12-18 sequence was used as template at 50 uM concentration.
Assay [4] has the same test system. The assay is described as follows: Percent inhibition against AMV reverse transcriptase when (dC)n-(dG)12-18 sequence was used as template at 50 uM concentration.
Assay [5] is described as follows: Percent inhibition against DNA polymerase alpha when activated DNA was used as template at 10 uM concentration. Put shortly: (§2)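 Commercial cellular DNA polymerase α (2.5 units/mL) was run in 100 mM Tris-HCl pH 8.0 with 3 mM MgCl2, 1 mM DTT, 40 μg BSA, 100 μM dATP/dCTP/dGTP, ~10 μM [3H]dTTP and 200 μg/mL activated DNA. Incubation was at 37 °C. Values are duplicate means, and inhibition under 5% was taken as not significant.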

The test system of assay [6] is Avian myeloblastosis virus reverse transcriptase (Avian myeloblastosis virus). The assay can be described thus: Percent inhibition against AMV reverse transcriptase when (rC)n-(dG)12-18 sequence was used as template at 50 uM concentration.
Assay [7] concerns Human alphaherpesvirus 1. The assay is described as follows: (§3) Percent inhibition of cellular growth against HSV-1 cells at 200 uM concentration. The class given is functional. As to conditions: Human alphaherpesvirus 1, HSV-1. Put shortly:
(§4)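 Toxicity taken as the reduction in Vero cell proliferation over 48 h.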

Assay [8] has as its system HSV-1. The assay can be described thus: Percent inhibition of DNA polymerase activity in HSV-1 cell lines at a concentration of 50 uM. In kind it is cell-based. To be noted: at 50 µM. Put shortly:
(§5)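 HSV-1 DNA polymerase was isolated from Vero cells infected with HSV-1 strain C42. It was assayed with [3H]dTTP as labelled substrate and activated calf thymus DNA at 200 μg/mL. Values are averages of duplicate assays, and inhibition under 5% was taken as not significant.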

Assay [9] in a line: Percent inhibition against DNA polymerase alpha when activated DNA was used as template at 50 uM concentration. In a few lines: as §2
Assay [10] deals with Nucleic Acid. The assay is described as follows: Percent inhibition against DNA polymerase alpha when (dT)n-(rA)12-18 sequence was used as template at 50 uM concentration. The class given is nucleic-acid assay. Put shortly:
as §1

Assay [11] deals with unidentified influenza virus. The class given is functional. To be noted: at 200 µM.
Assay [12] concerns HSV-1. The assay can be described thus: Percent inhibition of DNA polymerase activity in HSV-1 cell lines at a concentration of 10 uM. In kind it is cell-based. To be noted: at 10 µM. In a few lines:
as §5

Assay [13] deals with Human alphaherpesvirus 1. The assay can be described thus: Percent inhibition of cellular growth against HSV-1 cells at 10 uM concentration. In kind it is functional. As to conditions: Human alphaherpesvirus 1, HSV-1. Put shortly: as §4
The subject of assay [14] is Human alphaherpesvirus 1. The assay can be described thus: Inhibitory effect against HSV-1 plaque formation at a concentration of 10 uM. The class given is functional. In a few lines: (§6)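 HSV-1 strain C42 plaque formation in Vero cells, with compound added to parallel cultures. Values are averages of duplicate cell cultures.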
The subject of assay [15] is Human alphaherpesvirus 1. The assay is described as follows: Percent reduction in HSV-1 yield at 10 uM concentration. The class given is functional. In a few lines:
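HSV-1 strain C42 yield from Vero cells, measured by virus titration. Compounds were added to parallel cultures, and values are averages of duplicate cultures. Inhibition below 50% was not considered significant.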

In assay [16] the test system is Human alphaherpesvirus 1. The assay is described as follows: Inhibitory effect against HSV-1 plaque formation at a concentration of 50 uM. The class given is functional. Put shortly: as §6
The test system of assay [17] is Human alphaherpesvirus 1. The assay can be described thus: Inhibitory effect against HSV-1 plaque formation at a concentration of 100 uM. In kind it is functional. In a few lines: as §6
Assay [18] relates to Human alphaherpesvirus 1. The assay is described as follows: Percent inhibition of cellular growth against Vero cells at 100 uM concentration. As to conditions: Human alphaherpesvirus 1, HSV-1. The class given is functional. In a few lines:
as §4

Assay [19] has as its system unidentified influenza virus. The assay is described as follows: Inhibitory effect against influenza virus plaque formation at a concentration of 100 uM. In kind it is functional. Put shortly:
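Plaque inhibition of influenza A strain Victoria in MDCK cells. Values are averages of duplicate cell cultures.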

Assay [20] relates to Human alphaherpesvirus 1. The assay can be described thus: Inhibitory effect against HSV-1 plaque formation at a concentration of 5 uM. In kind it is functional. Put shortly:
as §6

The test system of assay [21] is Human alphaherpesvirus 1. The assay can be described thus: Inhibitory effect against HSV-1 plaque formation at a concentration of 1 uM. In kind it is functional. Put shortly:
as §6

The test system of assay [22] is Human alphaherpesvirus 1. Described as §3. In kind it is functional. As to conditions: Human alphaherpesvirus 1, HSV-1. The source holds these as a separate data set.
Assay [23] deals with Human alphaherpesvirus 1. The assay is described as follows: Percent inhibition of cellular growth against HSV-1 cells at a concentration of 200 uM. The class given is functional. To be noted: Human alphaherpesvirus 1, HSV-1. Put shortly:
as §4

In general, inhibition refers to the percentage by which the read-out fell short of the control. Low values mean a response near the control, high ones a response far below the control. On to `Br.Cn1cc(NC(=O)c2cc(NC(=O)c3cc(NC(=O)c4cc(NC(=O)c5cc(NC=O)cn5C)cn4C)cn3C)cn2C)cc1C(=O)NCCC(=N)N`, for which the Reduction in assay [1] is listed as less than 50%; in assay [11], 65%. Also, the inhibition in assay [2] is 20%; in [3], 39%; in assay [4], less than 5%; in [5], 17%; in assay [6], less than 5%; in [8], 91%. In addition, the inhibition in assay [9] was determined as 50%; in [10], 56%; in assay [12] it was 56%. Besides, the inhibition at 200 µM in [7] is 10%.
On to `Br.Cn1cc(NC(=O)c2cc(NC(=O)c3cc(NC=O)cn3C)c[nH]2)cc1C(=O)NCCC(=N)N`, for which the inhibition in assay [2] is 55%; in assay [3] it was 13%; in assay [4] it was less than 5%; in assay [5], 29%; in assay [6], less than 5%; in assay [8], 88%. Moreover, the values for the inhibition in [9], in [10] and in assay [12] were 41%, 80% and 55%, respectively. In addition, in assay [13], the inhibition at 10 µM is 25%. The Reduction is reported as less than 50% in assay [14], 92% in assay [15], less than 50% in [11] and 90% in assay [16].
In the case of `Br.Cn1cc(NC(=O)c2cc(NC(=O)c3cc(NC=O)c[nH]3)cn2C)cc1C(=O)NCCC(=N)N`, the inhibition in assay [2] was 58%; in [3], 18%; in assay [4] it was less than 5%; in assay [5] it was 31%; in [6], less than 5%; in assay [8], 89%. Besides, the inhibition was 45% in assay [9], 82% in assay [10] and 54% in [12]. Moreover, in [13], the inhibition at 10 µM was determined as 30%. The Reduction in assay [17] is more than 90%; in [14], 60%; in [15] it was 98%; in [11] it was 75%; in assay [16], 90%. Also, in [18], at 100 µM the inhibition was 50%.
Turning to `Br.Cn1cc(NC=O)cc1C(=O)Nc1cc(C(=O)Nc2c[nH]c(C(=O)NCCC(=N)N)c2)n(C)c1`, the inhibition in assay [2] was 45%; in assay [3] it was 17%; in assay [4], less than 5%; in [5], 27%; in assay [6], less than 5%; in assay [8], 83%. The inhibition in assay [9] worked out at 37%; in assay [10], 75%; in [12], 57%. The molecule further returned an inhibition at 10 µM in assay [13] of 60%. Also, the Reduction in assay [19] is on record as less than 50%; in assay [20], 85%; in assay [14], more than 90%; in assay [21], less than 50%; in [15], 99%.
Turning to `Br.CCn1cc(NC(=O)c2cc(NC(=O)c3cc(NC=O)cn3C)cn2C)cc1C(=O)NCCC(=N)N`, the Reduction in assay [1] and in [11] was less than 50% throughout. The inhibition in assay [2] is 40%; in [3], 11%; in assay [4] it was less than 5%; in assay [5], 26%; in assay [6], less than 5%; in [8], 83%. The inhibition in assay [9] turned out to be 35%; in assay [10] it was 73%; in [12], 52%. In [22], this molecule returned an inhibition at 200 µM of 10%.
Turning to `Br.CCn1cc(NC(=O)c2cc(NC=O)cn2C)cc1C(=O)Nc1cc(C(=O)NCCC(=N)N)n(C)c1`, the Reduction in assay [1] and in assay [11] was less than 50% in each case. The inhibition in assay [2] was 31%; in assay [3], 8%; in [4], less than 5%; in assay [5], 23%; in [6] it was less than 5%; in assay [8] it was 83%. The values for the inhibition in assay [9], in [10] and in assay [12] were 34%, 64% and 48%, respectively. Also, the inhibition at 200 µM in assay [23] was 10%.
Take `Br.Cn1cc(NC(=O)c2cc(NC(=O)c3cc(NC=O)cn3C)cn2C)cc1C(=O)NCCC(=N)N`: the Reduction in assay [1] was 55%; in assay [19], more than 50%; in assay [15], 27%. The inhibition in [2] came to 58%; in assay [5], 31%; in assay [8] it was 83%; in [9], 40%; in [10], 82%; in [12], 49%.
In the case of `Br.CCn1cc(NC(=O)c2cc(NC(=O)c3cc(NC=O)cn3CC)cn2CC)cc1C(=O)NCCC(=N)N`, the Reduction in assay [1] and in assay [11] was less than 50% each time. Further, the inhibition is 58% in assay [2]; 9% in [3]; less than 5% in [4]; 29% in assay [5]; less than 5% in assay [6]; 80% in assay [8]. Also, the inhibition stood at 39% in assay [9], 75% in assay [10] and 47% in assay [12].
For the molecule `Br.CN(C)C(=N)CCNC(=O)c1cc(NC(=O)c2cc(NC(=O)c3cc(NC=O)cn3C)cn2C)cn1C`, the values for the Reduction in assay [1] and in [19] were less than 50% and 50%, respectively. Moreover, the inhibition in assay [2] is 56%; in assay [3], 15%; in assay [4], less than 5%; in assay [5], 29%; in assay [6], less than 5%; in [8], 81%. For the same molecule, the inhibition was found to be 41% in [9], 80% in assay [10] and 44% in assay [12]. In assay [7], this molecule came in with an inhibition at 200 µM of 0%.
In the case of `Br.CCn1cc(NC=O)cc1C(=O)Nc1cc(C(=O)Nc2cc(C(=O)NCCC(=N)N)n(C)c2)n(C)c1`, the Reduction in [1] is 50%; in assay [11], less than 50%. Moreover, the inhibition in assay [2] was 60%; in assay [3], 11%; in assay [4], less than 5%; in [5], 29%; in assay [6], less than 5%; in assay [8], 83%. The inhibition is 42% in assay [9], 85% in [10] and 48% in assay [12]. In [7], this molecule gave an inhibition at 200 µM of 50%.
Take `Br.CNC(=N)CCNC(=O)c1cc(NC(=O)c2cc(NC(=O)c3cc(NC=O)cn3C)cn2C)cn1C`: the Reduction in assay [1] and in assay [19] was less than 50% throughout. For the same molecule, the inhibition is 50% in [2]; 12% in assay [3]; less than 5% in [4]; 27% in [5]; less than 5% in [6]; 76% in assay [8]. For the same molecule, the inhibition in [9] worked out at 38%; in assay [10], 76%; in assay [12], 45%.
